Measured values reported in article PMC5753398 (Journal of the American Chemical Society, 2017).

How the values were obtained:
[1] = system: Shh-mediated Hedgehog signaling (Gli-controlled Firefly luciferase) in NIH3T3 cells; assay: Gli-reporter dual luciferase assay in Shh-N-stimulated NIH3T3 cells; type: cell-based, mouse
Shh/Patched interaction = conditions: read-out: IC50 for inhibition of the Shh/Patched interaction in vitro; ref 25a; cited from earlier work
[2] = system: GST-Shh, GST-Ihh, or GST-Dhh; assay: Competition assay for Hh analog selectivity; type: binding, human; conditions: 10 μM robotnikinin + 400 nM FLAG-HL2-m5
In short: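 Competition format: PBS containing 10 μM competitor plus 400 nM FLAG-tagged macrocyclic peptide (recombinant, E. coli) added to wells coated with GST-Shh, GST-Ihh or GST-Dhh (E. coli BL21(DE3)-expressed, Ni-NTA purified). Wells then developed by HRP anti-FLAG antibody, o-phenylenediamine/urea peroxide substrate (pH 5.0) and A450. Relative affinity = (1 − % inhibition)GST-Hh/(1 − % inhibition)GST-Shh. Triplicate, mean and SD.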

[3] = system: Shh / Hedgehog pathway activation; conditions: read-out: IC50, Shh inhibitory activity in vitro and in cells; similar cell-based assay; cited from earlier work

Compound: CC1=C2C[C@H]3[C@@H](CC=C4C[C@@H](O)CC[C@@]43C)[C@@H]2CC[C@]12O[C@@H]1C[C@H](C)CN[C@H]1[C@H]2C [cyclopamine]
- Inhibition of Shh-induced luminescence ([1]; 10 μM, assay validation): full inhibition

Compound: Ac-TLDDMEEMDGLSD-NH2 [L2-pep]
- Inhibitory activity in Gli-reporter assay ([1]; concentrations up to 30 μM, identical conditions): no inhibitory activity

Compound: HHIP370–390: linear HHIP L2-derived peptide from the literature (GDGMITLDDMEEMDGLSDFTG; UniProt Q96QV1 370-390, looked up, fragment)
- IC50 (Shh/Patched interaction): 150 µM

Compound: O=C(C[C@@H]1C/C=C/CCC(=O)O[C@H](c2ccccc2)CNC1=O)NCc1ccc(Cl)cc1 [robotnikinin]
- Affinity toward Ihh and Dhh relative to Shh [2]: significantly lower affinity
- IC50 [3]: ~15 µM

Compound: c1ccc2c(Oc3nc(Nc4ccc(N5CCOCC5)cc4)c4ncn(C5CCCCC5)c4n3)cccc2c1 [purmorphamine]
- Effect on signaling pathway in HL2-m5-treated cells ([1]; 5 μM purmorphamine added to cells treated with 10 μM HL2-m5): restored activation
